Activity calls are given as the source filed them. The rule behind the calls is not given here.
Assays:
[1] = target: Adenosine receptor A2a (Homo sapiens, UniProt P29274); assay: biochemical; type: cell-based, CHO
[2] = target: T1, Adenosine receptor A1 (Homo sapiens, UniProt P30542); assay: Displacement of [3H]DPCPX from human adenosine A1 receptor expressed in CHO cells; type: cell-based
T1 sequence (P30542 whole entry): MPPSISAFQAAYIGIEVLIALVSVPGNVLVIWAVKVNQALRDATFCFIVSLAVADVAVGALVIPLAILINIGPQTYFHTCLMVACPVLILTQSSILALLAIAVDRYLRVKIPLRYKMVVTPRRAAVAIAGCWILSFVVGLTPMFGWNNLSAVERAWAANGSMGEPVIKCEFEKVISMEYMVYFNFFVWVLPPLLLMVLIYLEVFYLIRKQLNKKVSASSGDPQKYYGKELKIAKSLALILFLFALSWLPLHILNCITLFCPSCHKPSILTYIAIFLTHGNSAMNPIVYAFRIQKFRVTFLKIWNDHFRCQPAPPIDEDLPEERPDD

[3] = target: T2, Adenosine receptor A3 (Homo sapiens, UniProt P0DMS8); assay: biochemical; type: cell-based, CHO
T2 sequence (P0DMS8 whole entry): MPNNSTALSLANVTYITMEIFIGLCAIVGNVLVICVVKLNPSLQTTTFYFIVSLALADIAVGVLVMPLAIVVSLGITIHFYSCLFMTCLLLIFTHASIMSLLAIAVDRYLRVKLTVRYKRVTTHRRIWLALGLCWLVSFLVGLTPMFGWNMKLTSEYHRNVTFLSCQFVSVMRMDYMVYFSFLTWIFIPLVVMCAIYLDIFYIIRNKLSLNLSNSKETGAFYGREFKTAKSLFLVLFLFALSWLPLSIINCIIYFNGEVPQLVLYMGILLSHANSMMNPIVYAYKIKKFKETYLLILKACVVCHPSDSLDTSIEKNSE

[4] = target: T3, Adenosine receptor A3 (Homo sapiens) (UniProt P0DMS8); assay: Induction of adenosine A3 receptor-mediated ERK1/2 phosphorylation in human U87MG cells at 100 nM by ELISA; type: cell-based; details: U-87MG ATCC, TDE = time-dependent effect
T3 sequence (whole entry): T2 sequence (P0DMS8 whole entry)
Procedure, shortened: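 Time course in U87MG cells given 100 nM Cl-IB-MECA for 5–120 min. Phospho-ERK1/2 is read by colorimetric cell-based ELISA after fixation, with crystal violet cell-number correction. Results are % of control cells, mean ± SEM, Student t test.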

[5] = tested on: U-87 MG; assay: Inhibition of IBMECA-mediated human U87MG cell proliferation after 48 hrs by trypan blue exclusion assay; type: functional, cell-based, U-87MG ATCC
Procedure, shortened: (§1)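 U87MG cells in RPMI/10% FBS are arrested in G1 (0.5% FBS, 48 h). They are then treated 48 h with Cl-IB-MECA 100 nM or IB-MECA 12 nM, with or without antagonist at 0.1–10 nM or 0.01–5 nM. Live cells are counted by 0.4% trypan blue exclusion in a haemocytometer and expressed as % of control, mean ± SEM.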

[6] = Octanol-water partition coefficient, log P of the compound; type: physicochemical
[7] = tested on: U-87 MG; assay: Inhibition of Cl-IB-MECA-mediated human U87MG cell proliferation after 48 hrs by trypan blue exclusion assay; type: functional, cell-based, U-87MG ATCC
Procedure, shortened: as §1

[8] = tested on: U-87MG ATCC; assay: Antiproliferative activity against human U87MG cell proliferation at 0.1 to 10 nM after 48 hrs by trypan exclusion assay; type: functional, cell-based
Procedure, shortened: as §1

[9] = target: T4, Adenosine receptor A2b (Homo sapiens, UniProt P29275); assay: Antagonist activity human recombinant adenosine A2B receptor expressed in CHO cells assessed as inhibition of NECA-mediated [3H]cAMP accumulation treated 15 mins before NECA challenge measured after 30 mins by liquid scintillation spectrometry; type: functional, cell-based
T4 sequence (P29275 whole entry): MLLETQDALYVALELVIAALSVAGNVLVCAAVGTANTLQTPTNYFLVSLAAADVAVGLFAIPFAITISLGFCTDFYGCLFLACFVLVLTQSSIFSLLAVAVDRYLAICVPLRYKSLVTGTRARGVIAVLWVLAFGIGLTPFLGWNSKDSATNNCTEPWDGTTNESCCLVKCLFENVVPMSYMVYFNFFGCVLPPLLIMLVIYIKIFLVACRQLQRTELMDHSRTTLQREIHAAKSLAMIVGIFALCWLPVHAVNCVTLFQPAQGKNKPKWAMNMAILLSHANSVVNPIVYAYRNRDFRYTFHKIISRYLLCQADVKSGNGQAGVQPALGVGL
Procedure, shortened: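 CHO cells stably expressing hA2B are pre-incubated 15 min at 37 °C in DMEM with ADA 1 U/mL and Ro 20-1724 20 μM. […] Cells are lysed in 0.4 N HCl. cAMP is measured by [3H]cAMP competition with bovine adrenal binding protein (150 min, 0 °C), with filtration and scintillation counting. Mean ± SEM, four experiments in triplicate.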

[10] = target: T2, Adenosine receptor A3; assay: Antagonist activity at adenosine A3 receptor in human U87MG cells assessed as inhibition of Cl-IB-MECA-mediated ERK1/2 phosphorylation after 30 mins by ELISA; type: functional, cell-based, U-87MG ATCC
[11] = target: T2, Adenosine receptor A3; assay: Antagonist activity human recombinant adenosine A3 receptor expressed in CHO cells assessed as blockade of NECA-mediated inhibition of forskolin-stimulated [3H]cAMP production treated 15 mins before NECA challenge measured after 30 mins by liquid scintillation spectrometry; type: functional, cell-based
Procedure, shortened: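 hA3-expressing CHO cells are pre-incubated 15 min at 37 °C with ADA 1 U/mL and Ro 20-1724 20 μM. […] HCl lysates are assayed for cAMP by [3H]cAMP/binding-protein competition with scintillation read-out. IC50 is reported as mean ± SEM of four experiments in triplicate.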

[12] = target: T5, Mitogen-activated protein kinase; ERK1/ERK2 (Homo sapiens) (UniProt P27361+P28482); assay: Modulation of ERK1/2 phosphorylation in human U87MG cells at 0.25 to 10 nM after 30 mins by ELISA; type: cell-based; details: U-87MG ATCC
[13] = target: T6, Adenosine deaminase (Bos taurus) (UniProt P56658); assay: Inhibition of bovine spleen adenosine deaminase at 10 uM after 2 mins by spectrophotometry
T6 sequence (whole entry): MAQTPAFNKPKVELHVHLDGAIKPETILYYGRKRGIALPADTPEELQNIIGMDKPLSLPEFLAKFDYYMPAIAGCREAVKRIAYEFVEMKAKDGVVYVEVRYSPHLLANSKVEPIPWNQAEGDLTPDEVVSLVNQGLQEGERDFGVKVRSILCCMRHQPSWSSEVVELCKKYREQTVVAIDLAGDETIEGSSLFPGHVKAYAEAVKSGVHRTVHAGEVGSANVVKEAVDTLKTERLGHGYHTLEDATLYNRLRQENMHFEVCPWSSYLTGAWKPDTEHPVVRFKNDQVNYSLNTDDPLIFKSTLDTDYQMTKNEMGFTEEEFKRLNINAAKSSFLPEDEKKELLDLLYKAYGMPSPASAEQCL
Procedure, shortened: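 Bovine spleen ADA at 0.3 nM with 50 μM adenosine in 50 mM potassium phosphate, pH 7.2, at 30 °C. Inhibitor is tested at 10 μM with final DMSO ≤4%. Deamination is followed as the change in A262 over 2 min, against a substrate-free blank.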

[14] = target: T1, Adenosine receptor A1; assay: Inhibition of human adenosine A1 receptor
Procedure, shortened: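 Displacement binding using membranes (30 μg protein) from CHO cells stably expressing human A1 receptor. […] Six compound concentrations were tested, in DMSO ≤2% final. Nonspecific binding was defined with 50 μM RPIA. IC50 was converted to Ki by Cheng-Prusoff; at least three determinations.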

[15] = target: T5, Mitogen-activated protein kinase; ERK1/ERK2 (Homo sapiens); assay: Modulation of ERK1/2 phosphorylation in human U87MG cells at 0.05 to 1 nM after 30 mins by ELISA; type: cell-based; details: U-87MG ATCC
[16] = tested on: U-87MG ATCC; assay: Antiproliferative activity against human U87MG cell proliferation at 0.01 to 5 nM after 48 hrs by trypan exclusion assay; type: functional, cell-based
Procedure, shortened: as §1

Adenosine receptor A2a, sequence (P29274 whole entry): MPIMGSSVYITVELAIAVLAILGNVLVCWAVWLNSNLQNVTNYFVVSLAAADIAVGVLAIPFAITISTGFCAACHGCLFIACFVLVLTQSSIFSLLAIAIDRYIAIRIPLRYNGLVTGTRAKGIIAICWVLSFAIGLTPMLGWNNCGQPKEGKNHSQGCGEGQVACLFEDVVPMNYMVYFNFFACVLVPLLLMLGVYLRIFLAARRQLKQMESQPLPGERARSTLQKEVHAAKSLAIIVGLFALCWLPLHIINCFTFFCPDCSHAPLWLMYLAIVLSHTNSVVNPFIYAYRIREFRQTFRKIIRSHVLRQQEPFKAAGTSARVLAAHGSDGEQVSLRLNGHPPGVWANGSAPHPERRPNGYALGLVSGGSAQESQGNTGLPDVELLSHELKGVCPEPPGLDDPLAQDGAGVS
T5 sequence (P27361 whole entry, looked up): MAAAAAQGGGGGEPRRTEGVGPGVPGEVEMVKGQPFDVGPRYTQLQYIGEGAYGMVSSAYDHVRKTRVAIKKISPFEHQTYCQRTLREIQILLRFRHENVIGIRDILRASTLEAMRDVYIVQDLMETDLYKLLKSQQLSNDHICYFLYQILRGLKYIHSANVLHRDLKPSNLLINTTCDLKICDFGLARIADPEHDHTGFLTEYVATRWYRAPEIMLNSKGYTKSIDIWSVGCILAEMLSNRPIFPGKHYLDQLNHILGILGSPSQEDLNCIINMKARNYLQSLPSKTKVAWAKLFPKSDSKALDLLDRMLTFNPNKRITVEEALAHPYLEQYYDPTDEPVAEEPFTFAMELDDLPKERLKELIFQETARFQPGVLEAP
T5 sequence (P28482 whole entry, looked up): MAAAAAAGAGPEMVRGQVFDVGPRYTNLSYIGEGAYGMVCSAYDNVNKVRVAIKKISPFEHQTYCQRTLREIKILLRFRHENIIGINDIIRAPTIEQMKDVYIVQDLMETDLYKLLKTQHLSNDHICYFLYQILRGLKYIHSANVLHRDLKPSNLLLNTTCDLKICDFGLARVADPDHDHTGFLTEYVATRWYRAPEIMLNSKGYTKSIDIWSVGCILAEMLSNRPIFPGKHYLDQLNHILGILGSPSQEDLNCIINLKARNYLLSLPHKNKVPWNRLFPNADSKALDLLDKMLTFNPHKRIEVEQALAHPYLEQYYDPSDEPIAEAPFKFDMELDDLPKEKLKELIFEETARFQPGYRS

Ki [1] | Ki [2] | Ki [3] | inhibition [13] | Compound | also measured
> 10000 nM | > 10000 nM | 22.1 nM |  | COc1ccc(C(=O)Nc2nc(-c3ccccc3)nc3nn(Cc4ccccc4)cc23)cc1 | 
> 10000 nM | > 10000 nM | 121 nM |  | O=C(Nc1cccc(Cl)c1)Nc1nc(-c2ccccc2)nc2nn(Cc3ccccc3)cc12 | 
314 nM | 1050 nM | 22.3 nM |  | O=C(Nc1nc(-c2ccccc2)nc2nn(CCc3ccccc3)cc12)c1cccc(Cl)c1 | 
> 10000 nM | > 10000 nM | > 1000 nM |  | O=C(Nc1ncnc2nn(Cc3ccccc3)cc12)c1ccccc1 | 
 | 120 nM |  |  | CNC(=O)OC[C@H]1O[C@@H](n2cnc3c(NCc4cccc(I)c4)nc(Cl)nc32)[C@H](O)[C@@H]1O | Activity [4]: tde
728 nM | 334 nM | 0.6 nM | inactive | Cn1cc2c(NC(=O)c3ccccc3)nc(-c3ccccc3)nc2n1 | IC50 [5]: 0.41 nM; logP [6]: 3.8; IC50 [7]: 0.17 nM; Activity [8]: inactive; IC50 [9]: 49.8 nM; IC50 [10]: 0.74 nM; IC50 [11]: 1.9 nM; Activity [12]: inactive
> 10000 nM | > 10000 nM | 358 nM | inactive | COc1ccc(NC(=O)Nc2nc(-c3ccccc3)nc3nn(C)cc23)cc1 | 
> 10000 nM | > 10000 nM | > 1000 nM |  | COc1ccc(NC(=O)Nc2nc(-c3ccccc3)nc3nn(CCc4ccccc4)cc23)cc1 | 
> 10000 nM | > 10000 nM | 2.9 nM | inactive | COc1ccc(NC(=O)Nc2nc(-c3ccccc3)nc3nn(Cc4ccccc4)cc23)cc1 | IC50 [9]: 1470 nM; IC50 [11]: 8.2 nM
181 nM | 53 nM | 3 nM | inactive | O=C(Nc1nc(-c2ccccc2)nc2nn(Cc3ccccc3)cc12)c1ccccc1 | IC50 [9]: 272 nM; IC50 [11]: 53 nM
> 10000 nM | 290 nM | 2.9 nM | inactive | O=C(Nc1ccccc1)Nc1nc(-c2ccccc2)nc2nn(Cc3ccccc3)cc12 | IC50 [9]: 1320 nM; IC50 [11]: 5.7 nM
> 10000 nM | > 10000 nM | > 1000 nM |  | COc1ccc(C(=O)Nc2ncnc3nn(Cc4ccccc4)cc23)cc1 | 
> 10000 nM | 585 nM | 922 nM | inactive | Cn1cc2c(N)nc(-c3ccccc3)nc2n1 | 
121 nM | 312 nM | 93 nM | inactive | Nc1nc(-c2ccccc2)nc2nn(Cc3ccccc3)cc12 | 
1000 nM | 2500 nM | 503 nM | inactive | Nc1nc(-c2ccccc2)nc2nn(CCc3ccccc3)cc12 | 
 |  |  |  | Cc1cn2c(NC(=O)c3ccccc3)nc(-c3ccccc3)nc2n1 | Ki [14]: 350 nM
> 10000 nM | > 10000 nM | 3.7 nM | inactive | O=C(Nc1nc(-c2ccccc2)nc2nn(Cc3ccccc3)cc12)c1cccc(Cl)c1 | IC50 [9]: 1330 nM; IC50 [11]: 7.6 nM
> 10000 nM | > 10000 nM | 20.9 nM | inactive | Cn1cc2c(NC(=O)Nc3ccccc3)nc(-c3ccccc3)nc2n1 | 
3180 nM | 1040 nM | 0.18 nM | inactive | COc1ccc(C(=O)Nc2nc(-c3ccccc3)nc3nn(C)cc23)cc1 | IC50 [5]: 0.057 nM; logP [6]: 4; IC50 [7]: 0.091 nM; IC50 [9]: 53.9 nM; IC50 [10]: 0.061 nM; IC50 [11]: 2.4 nM; Activity [15]: inactive; Activity [16]: inactive
96 nM | 1700 nM | 36.3 nM |  | O=C(Nc1ccccc1)Nc1nc(-c2ccccc2)nc2nn(CCc3ccccc3)cc12 | 
886 nM | 1080 nM | 5.9 nM | inactive | Cn1cc2c(NC(=O)c3cccc(Cl)c3)nc(-c3ccccc3)nc2n1 | 
> 10000 nM | > 10000 nM | > 1000 nM |  | O=C(Nc1cccc(Cl)c1)Nc1nc(-c2ccccc2)nc2nn(CCc3ccccc3)cc12 | 
227 nM | 27 nM | 43.7 nM |  | O=C(Nc1nc(-c2ccccc2)nc2nn(CCc3ccccc3)cc12)c1ccccc1 | 
> 10000 nM | 922 nM | 29.1 nM | inactive | Cn1cc2c(NC(=O)Nc3cccc(Cl)c3)nc(-c3ccccc3)nc2n1 | 
4900 nM | > 10000 nM | > 1000 nM |  | O=C(Nc1ncnc2nn(Cc3ccccc3)cc12)c1cccc(Cl)c1 | 
1140 nM | 2400 nM | 45.2 nM |  | COc1ccc(C(=O)Nc2nc(-c3ccccc3)nc3nn(CCc4ccccc4)cc23)cc1 | 

Reference: ChEMBL document CHEMBL1157749, “Novel N2-substituted pyrazolo[3,4-d]pyrimidine adenosine A3 receptor antagonists: inhibition of A3-mediated human glioblastoma cell proliferation” (J Med Chem, 2010)
